This is an account of results in ChEMBL document CHEMBL4043302, “Lead Diversification at the Nanomole Scale Using Liver Microsomes and Quantitative Nuclear Magnetic Resonance Spectroscopy: Application to Phosphodiesterase 2 Inhibitors” (J Med Chem, 2018).

Data set [1] can be described thus: Metabolic stability in human hepatocytes at 1 uM after 0.5 to 4 hrs by HPLC-HRMS method. The data set is classed as ADME, cell-based, Hepatocyte. Put shortly: (§1)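 Compound at 1 µM was dried from d6-DMSO and redissolved in Williams E medium. Pooled human hepatocytes were added at 680000 cells/mL. Samples were quenched in water/CH3CN (2:1) with 2% formic acid and clozapine as internal standard, then analysed by HPLC-HRMS in positive-ion full scan. k came from the slope of ln peak-area ratio versus time; CLint = k / cell concentration. Non-specific binding was not measured.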

The nature of data set [2]: Apparent permeability across RRCK cells after 1.5 hrs. The data set is classed as ADME, cell-based, Canis lupus familiaris, MDCKII-LE. As to conditions: dog, MDCK.
A short description of data set [3]: Drug level in rabbit liver microsomes treated with 7-(1,3-Dimethyl-5-(3-methyl-4-(trifluoromethyl)phenyl)-1H-pyrazol-4-yl)-2,5-dimethylimidazo[5,1-f ][1,2,4]triazin-4(3H)-one at 20 uM after 1 hr by UHPLC-UV-HRMS method. The data set is classed as ADME, Oryctolagus cuniculus, microsome.
Data set [4] is described as follows: Drug level in hamster liver microsomes treated with 7-(1,3-Dimethyl-5-(4-(trifluoromethyl)phenyl)-1H-pyrazol-4-yl)-5-(methoxymethyl)-2-methylimidazol[5,1-f ][1,2,4]triazin-4-(3H)-one at 20 uM after 1 hr by UHPLC-UV-HRMS method. The data set is classed as ADME, microsome. As to conditions: cricetinae. Put shortly: (§2)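 Preparative incubation: substrate 20 µM with liver microsomes (2 mg/mL) of the listed species in 0.1 M potassium phosphate, pH 7.5, with MgCl2 3.3 mM and NADPH 1.3 mM. Run at 37°C in a shaking water bath and stopped with an equal volume of CH3CN. Products were fractionated by HPLC and quantified by qNMR in d6-DMSO.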

A further data set relates to Liver. The experiment in a line: Drug level in dog liver microsomes treated with 2-(3,4-dimethoxybenzyl)-7-((2R,3R)-2-hydroxy-6-phenylhexan-3-yl)-5-methylimidazo[1,5-f][1,2,4]triazin-4(3H)-one at 20 uM after 1 hr by UHPLC-UV-HRMS method. Format: ADME, Canis lupus familiaris, microsome. Put shortly:
as §2

Data set [5] in a line: Intrinsic clearance in human hepatocytes assessed per million cells at 1 uM after 0.5 to 4 hrs by HPLC-HRMS method. As to conditions: for hepatocyte CLint at 1 µM: human hepatocytes, read-out: CLH. The data set is classed as ADME, cell-based, Hepatocyte. Put shortly:
as §1

Data set [6] deals with cGMP-dependent 3',5'-cyclic phosphodiesterase (Homo sapiens, UniProt O00408). The experiment in a line: Inhibition of human PDE2A1 using 3',5'-[3H]cGMP as substrate after 30 mins by scintillation proximity assay.
Chain of cGMP-dependent 3',5'-cyclic phosphodiesterase (O00408 whole entry): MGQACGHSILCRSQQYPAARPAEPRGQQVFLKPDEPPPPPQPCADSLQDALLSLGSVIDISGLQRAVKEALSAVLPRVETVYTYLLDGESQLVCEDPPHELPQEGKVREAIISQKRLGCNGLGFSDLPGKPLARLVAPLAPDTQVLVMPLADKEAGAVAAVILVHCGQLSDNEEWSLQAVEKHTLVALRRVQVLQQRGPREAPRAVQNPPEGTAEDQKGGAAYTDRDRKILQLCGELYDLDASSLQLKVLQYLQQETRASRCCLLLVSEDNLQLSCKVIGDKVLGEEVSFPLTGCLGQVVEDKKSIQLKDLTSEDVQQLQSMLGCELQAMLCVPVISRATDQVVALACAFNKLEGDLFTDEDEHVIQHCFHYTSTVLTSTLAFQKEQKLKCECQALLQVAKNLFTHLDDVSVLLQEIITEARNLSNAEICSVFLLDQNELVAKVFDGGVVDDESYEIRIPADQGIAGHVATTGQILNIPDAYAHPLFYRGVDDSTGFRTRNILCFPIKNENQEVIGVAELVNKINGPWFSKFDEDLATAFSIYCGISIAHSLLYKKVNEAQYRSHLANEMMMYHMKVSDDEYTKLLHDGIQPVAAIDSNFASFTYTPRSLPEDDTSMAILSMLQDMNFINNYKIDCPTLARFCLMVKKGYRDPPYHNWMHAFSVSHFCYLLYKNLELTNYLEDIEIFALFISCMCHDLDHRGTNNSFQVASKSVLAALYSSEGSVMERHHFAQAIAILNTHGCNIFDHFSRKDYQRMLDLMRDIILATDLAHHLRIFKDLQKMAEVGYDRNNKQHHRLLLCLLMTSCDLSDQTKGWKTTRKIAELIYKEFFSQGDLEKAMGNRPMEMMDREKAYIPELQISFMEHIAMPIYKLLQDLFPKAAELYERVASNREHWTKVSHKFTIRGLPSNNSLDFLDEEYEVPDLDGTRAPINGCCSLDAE

Where only a bound is given, the exact number is not on record here.

In the case of `Cc1nn2c(-c3c(C)nn(C)c3-c3ccc(C(F)(F)F)c(C)c3)nc(CO)c2c(=O)[nH]1`, the Stability entry in data set [1] is reported as “Stable”. Also, the Papp at 1.5 h in data set [2] came to 13 ×10⁻⁶ cm/s. Besides, the Drug metabolism entry in data set [3] is “Metabolite_Detected”.
On to `Cc1nn2c(-c3c(C)nn(C)c3-c3ccc(C(F)(F)F)c(CO)c3)nc(CO)c2c(=O)[nH]1`, for which the Stability result in data set [1] is on record as “Stable”. Besides, in data set [2], the Papp at 1.5 h was below 0.5 ×10⁻⁶ cm/s. Also, the Drug metabolism entry in data set [3] is on record as “Metabolite_Detected”.
With `Cc1nn2c(-c3c(C)n[nH]c3-c3ccc(C(F)(F)F)cc3)nc(CO)c2c(=O)[nH]1`, the Drug metabolism entry in data set [4] was “Metabolite_Detected”. For the same molecule, the Stability result in data set [1] is “Stable”. In addition, the Papp at 1.5 h in data set [2] came to 0.94 ×10⁻⁶ cm/s.
Consider `COc1ccc(Cc2nn3c([C@@H](CCC(O)c4ccccc4)[C@@H](C)O)nc(C)c3c(=O)[nH]2)cc1O` (stereo partly drawn), for which the Drug metabolism entry with Liver is recorded as “Metabolite_Detected”. Further, in data set [5], the hepatocyte CLint at 1 µM was determined as 12 µL/min/1e6 cells. Moreover, in data set [2], the apparent permeability coefficient (Papp) at 1.5 h is 1.1 ×10⁻⁶ cm/s.
In the case of `COc1ccc(Cc2nn3c([C@@H](CCC(=O)c4ccccc4)[C@@H](C)O)nc(C)c3c(=O)[nH]2)cc1OC`, the Drug metabolism entry in the data set on Liver is on record as “Metabolite_Detected”. Further, in data set [5], the hepatocyte CLint at 1 µM amounted to 25 µL/min/1e6 cells. Further, the Papp at 1.5 h in data set [2] came to 11 ×10⁻⁶ cm/s.
The like results for `COc1cc(Cc2nn3c([C@@H](CCC(O)c4ccccc4)[C@@H](C)O)nc(C)c3c(=O)[nH]2)ccc1O` (stereo partly drawn) were, in that order, “Metabolite_Detected”, 13 µL/min/1e6 cells and 1.2 ×10⁻⁶ cm/s.
`Cc1nc(-c2cnn3c2CN(CC2CCCC2O)CC3)c2c(=O)[nH]cnn12` (single isomer, unassigned; diastereomer 2) displayed a CLint in data set [5] (hepatocytes, 1 µM) of 5.8 µL/min/1e6 cells. The molecule also showed a half-maximal inhibitory concentration (IC50) in data set [6] above 2000 nM.
In the case of `Cc1nn2c(-c3c(C)nn(C)c3-c3ccc(C(F)(F)F)c(CO)c3)nc(C)c2c(=O)[nH]1`, the hepatocyte CLint at 1 µM in data set [5] turned out to be 3.9 µL/min/1e6 cells. Further, in data set [2], the Papp at 1.5 h is 3 ×10⁻⁶ cm/s. For the same molecule, in data set [3], the Drug metabolism entry is “Metabolite_Detected”.
Consider `Cc1nn2c(-c3c(CO)nn(C)c3-c3ccc(C(F)(F)F)c(CO)c3)nc(C)c2c(=O)[nH]1`, for which the Stability entry in data set [1] was “Stable”. The Papp at 1.5 h in data set [2] amounted to 0.55 ×10⁻⁶ cm/s. The Drug metabolism entry in data set [3] is reported as “Metabolite_Detected”.
As for `Cc1nn2c(-c3c(CO)nn(C)c3-c3ccc(C(F)(F)F)c(C)c3)nc(CO)c2c(=O)[nH]1`, the Stability result in data set [1] is reported as “Stable”. For the same molecule, the Papp at 1.5 h in data set [2] turned out to be 1.7 ×10⁻⁶ cm/s. Further, the Drug metabolism entry in data set [3] is “Metabolite_Detected”.
As for `Cc1nn2c(-c3c(C)nn(C)c3-c3ccc(C(F)(F)F)cc3)nc(CO)c2c(=O)[nH]1`, in data set [4], the Drug metabolism result is recorded as “Metabolite_Detected”. Also, the Stability entry in data set [1] is “Stable”. For the same molecule, in data set [6], 0.3 nM corresponded to half-maximal inhibition (IC50). Moreover, the Papp at 1.5 h in data set [2] was 8.3 ×10⁻⁶ cm/s.
On to `Cc1nn2c(-c3c(C(=O)O)nn(C)c3-c3ccc(C(F)(F)F)c(C)c3)nc(C)c2c(=O)[nH]1`, for which, in data set [1], the Stability result is “Stable”. For the same molecule, the Papp at 1.5 h in data set [2] came out at 53 ×10⁻⁶ cm/s. Further, in data set [3], the Drug metabolism entry is “Metabolite_Detected”.
On to `COCc1nc(-c2c(C)nn(C)c2-c2ccc(C(F)(F)F)cc2)n2c1c(=O)[nH]c(C)[n+]2[O-]`, for which, in data set [4], the Drug metabolism result is listed as “Metabolite_Detected”. In data set [5], the hepatocyte CLint at 1 µM came to 13 µL/min/1e6 cells. Also, the Papp at 1.5 h in data set [2] is 7.9 ×10⁻⁶ cm/s.
Turning to `COc1ccc(Cc2nn3c([C@@H](CCC(O)c4ccccc4)[C@@H](C)O)nc(C)c3c(=O)[nH]2)cc1OC` (single isomer, unassigned; diastereomer 1), the Drug metabolism result in the data set with Liver is reported as “Metabolite_Detected”. In addition, the hepatocyte CLint at 1 µM in data set [5] was 14 µL/min/1e6 cells. In data set [2], the Papp at 1.5 h is 2 ×10⁻⁶ cm/s.
Take `Cc1nn2c(-c3c(CO)nn(C)c3-c3ccc(C(F)(F)F)cc3)nc(CO)c2c(=O)[nH]1`: the Drug metabolism entry in data set [4] is given as “Metabolite_Detected”. In data set [1], the Stability entry is recorded as “Stable”. Moreover, in data set [2], the Papp at 1.5 h turned out to be 1 ×10⁻⁶ cm/s.
As for `COc1ccc(Cc2nn3c([C@@H](CC(O)C(O)c4ccccc4)[C@@H](C)O)nc(C)c3c(=O)[nH]2)cc1OC` (stereo partly drawn), the Drug metabolism entry in the data set with Liver is “Metabolite_Detected”. The hepatocyte CLint at 1 µM in data set [5] was determined as 2.4 µL/min/1e6 cells. Further, the Papp at 1.5 h in data set [2] is 0.56 ×10⁻⁶ cm/s.
